pIC50, pKd: −log10 of the molar value. Calls of active or inactive are those of the source. No cut-off for these calls is given here.
Assays:
[1] = system: Raji; assay: Cell cycle arrest in human Raji cells assessed as accumulation at S phase after 48 hrs by propidium iodide staining based flow cytometry (reference value: 32.2%); type: functional
[2] = organism: Homo sapiens; assay: Stabilization of c-Myc G-quadruplex DNA in human CCRF-CEM cells assessed as downregulation of c-Myc mRNA level at 2 uM after 12 hrs by RT-PCR method relative to control; type: cell-based
How it was run: (§1)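 RAJI, CCRF-CEM and U266B1 grown in RPMI 1640 with 10% fetal calf serum at 37 °C, plated at 1 × 10^6 cells/well overnight, then treated 12 h with 4, 2, 1 or 0.5 μM (DMSO control). RNA (2 μg) reverse-transcribed with oligo dT18/M-MLV; c-MYC, NM23-H2 and β-actin amplified by real-time PCR, checked on 1.5% agarose.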

[3] = system: Raji; assay: Induction of apoptosis in human Raji cells assessed as early apoptotic cells at 0.5 uM after 48 hrs by Annexin V-FITC/propidium iodide staining based flow cytometry (reference value: 1.8%); type: functional
How it was run: (§2)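 RAJI cells exposed to compound or control medium for 12 or 48 h were washed in PBS and resuspended in binding buffer. They were stained with FITC annexin V and PI for 15 min in the dark, and fluorescence was measured by flow cytometry.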

[4] = system: Raji; assay: Induction of apoptosis in human Raji cells assessed as early apoptotic cells at 0.5 uM after 12 hrs by Annexin V-FITC/propidium iodide staining based flow cytometry (reference value: 2.3%); type: functional; how it was run: as §2
[5] = organism: Homo sapiens; assay: Effect on c-Myc DNA translocated chromosome product in human Raji cells assessed as decrease in amplification of exon-2 after 12 hrs by RT-PCR method; type: cell-based
How it was run: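 RAJI cells, which retain NHE III1, and CA46 cells, which lack NHE III1 and the P1/P2 promoters, were exposed to graded compound concentrations for 12 h. Total RNA (2 μg) was reverse-transcribed with oligo dT18 and M-MLV. c-MYC exons 1 and 2, NM23-H2 and β-actin were amplified by real-time PCR against untreated cells. Three repeats were done; two-tailed unpaired t-test.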

[6] = system: Raji; assay: Induction of apoptosis in human Raji cells assessed as downregulation of CDK6 expression after 12 hrs by Western blot method; type: functional, cell-based
How it was run: (§3)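 After compound exposure (12 h for cell-cycle and apoptosis markers), RAJI cells were lysed in 1% NP-40 buffer. Protein at 50 μg per lane was run on 3–12% SDS-PAGE and transferred to nitrocellulose. Blots were probed with primary antibodies (GAPDH as loading reference) and detected with an HRP secondary and enhanced chemiluminescence.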

[7] = system: Raji; assay: Cell cycle arrest in human Raji cells assessed as accumulation at G2/M phase after 48 hrs by propidium iodide staining based flow cytometry (reference value: 24.4%); type: functional
[8] = system: Raji; assay: Induction of apoptosis in human Raji cells assessed as necrotic cells at 0.5 uM after 48 hrs by Annexin V-FITC/propidium iodide staining based flow cytometry relative to control; type: functional; how it was run: as §2
[9] = system: Raji; assay: Cell cycle arrest in human Raji cells assessed as accumulation at S phase after 12 hrs by propidium iodide staining based flow cytometry (reference value: 32.2%); type: functional
[10] = organism: Homo sapiens; assay: Stabilization of c-Myc G-quadruplex DNA in human Raji cells assessed as downregulation of c-Myc protein level after 6 hrs by Western blot method; type: cell-based
How it was run: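 Western blot of RAJI cells treated either with 1 μM for 6, 12, 24 and 48 h or with graded concentrations for 6 h. Lysed in 1% NP-40, 50 μg protein/lane on 3–12% SDS-PAGE, nitrocellulose, probed for c-MYC, NM23-H2, GAPDH loading control, HRP secondary with ECL; untreated control, three replicates.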

[11] = system: Raji; assay: Induction of apoptosis in human Raji cells assessed as upregulation of p27 expression up to 4 uM after 12 hrs by Western blot method; type: functional, cell-based; how it was run: as §3
[12] = system: Raji; assay: Cell cycle arrest in human Raji cells assessed as accumulation at S phase after 24 hrs by propidium iodide staining based flow cytometry (reference value: 32.2%); type: functional
[13] = Drug uptake in human Raji cells at 1 uM after 12 to 48 hrs; type: ADME, cell-based
[14] = Binding affinity to 5'-FAM labeled c-Myc Pu27 G-quadruplex DNA (unknown origin) in presence of K+ ions by MST analysis
How it was run: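 The DNA was annealed at 95 °C for 5 min, slowly cooled and held at 4 °C overnight. Ligand was run as a 12-point series, 0–20 μM for Pu27 and up to 200 μM for duplex. MST was measured, and KD was fitted to a Hill model from three replicates.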

[15] = system: Raji; assay: Induction of apoptosis in human Raji cells assessed as downregulation of Cyclin D3 expression after 12 hrs by Western blot method; type: functional, cell-based; how it was run: as §3
[16] = system: Mus musculus; assay: Toxicity in NOD/SCID nude mouse xenografted with human Raji cells assessed as reduction in body weight at 15 to 30 mg/kg, ip administered once daily for 2 weeks measured every day during compound dosing; type: organism-based; details: in vivo, 336 h
How it was run: (§4)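 NOD/SCID mice implanted subcutaneously in the underarm with 5 × 10^6 RAJI cells in 100 μL RPMI 1640 with 10% serum; tumours grown about 1 week, then mice randomized. Body weight recorded daily; organ weights taken at end.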

[17] = system: Raji; assay: Antiproliferative activity against human Raji cells after 48 hrs by MTT assay; type: functional, cell-based
How it was run: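 RAJI cells were seeded at 5 × 10^3 cells per well and treated for 48 h, with a DMSO-matched control. MTT at 0.5 mg/mL was added for 4 h at 37 °C, followed by overnight lysis at 37 °C and absorbance at 570 nm. Each assay was done in triplicate. IC50 came from the dose-dependent percentage survival versus the control.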

[18] = system: Raji; assay: Induction of apoptosis in human Raji cells assessed as late apoptotic cells at 0.5 uM after 12 hrs by Annexin V-FITC/propidium iodide staining based flow cytometry relative to control; type: functional; how it was run: as §2
[19] = system: Raji; assay: Cell cycle arrest in human Raji cells assessed as accumulation at G2/M phase after 12 hrs by propidium iodide staining based flow cytometry (reference value: 24.4%); type: functional
[20] = system: Mus musculus; assay: Toxicity in NOD/SCID nude mouse xenografted with human Raji cells assessed as reduction in viscera weight at 15 to 30 mg/kg, ip administered once daily for 2 weeks measured every day during compound dosing; type: organism-based; details: in vivo, 336 h; how it was run: as §4
[21] = Inhibition of NM23-H2 binding to 5'-FAM labeled c-Myc Pu27 G-quadruplex DNA (unknown origin) at 10 uM preincubated for 1 hr followed by NM23-H2 addition by electrophoretic mobility shift assay relative to control
How it was run: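 Annealed labeled Pu27 (1.5 μM) preincubated 1 h at 25 °C with 10 μM ligand or 5% DMSO. Recombinant His-tagged NM23-H2 (0.5 μM, E. coli BL21, nickel-purified) then added for 1 h at 37 °C. Complexes resolved on 5% native polyacrylamide gel in 0.5× TBE at 4 °C. Inhibition taken as loss of complex band intensity versus no-compound band set at 100%. Run three times.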

[22] = organism: Homo sapiens; assay: Stabilization of c-Myc G-quadruplex DNA in human Raji cells assessed as downregulation of c-Myc mRNA level at 2 uM after 12 hrs by RT-PCR method relative to control; type: cell-based; how it was run: as §1
[23] = system: Raji; assay: Induction of apoptosis in human Raji cells assessed as necrotic cells at 1 uM after 12 hrs by Annexin V-FITC/propidium iodide staining based flow cytometry relative to control; type: functional; how it was run: as §2

Drug uptake [13]: Not Active
pKd [14]: 5.89
pIC50 [17]: 5.33
inhibition [21]: > 80%
SMILES: CN(C)CCCNc1c2ccccc2nc2c1oc1ccc(OCC3CCN(C)CC3)cc12
Activity [1]: 21.4%
Activity [2]: < 20%
Activity [3]: 12.2%
Activity [4]: 4.6%
Activity [5]: Dose-dependent effect
Activity [6]: Dose-dependent effect
Activity [7]: 16.6%
Activity [8]: 0%
Activity [9]: 5.5%
Activity [10]: Dose-dependent effect
Activity [11]: Active
Activity [12]: 19.4%
Activity [15]: Dose-dependent effect
Activity [16]: Non-Toxic
Activity [18]: 0.2%
Activity [19]: 29.3%
Activity [20]: Non-Toxic
Activity [22]: > 80%
Activity [23]: 0%
